Results reported in the M2OR odorant receptor database.

Each compound was assayed against T1, OR52D1 (Homo sapiens) (UniProt Q9H346). Details: stereoisomer not certain.
T1 sequence (whole entry): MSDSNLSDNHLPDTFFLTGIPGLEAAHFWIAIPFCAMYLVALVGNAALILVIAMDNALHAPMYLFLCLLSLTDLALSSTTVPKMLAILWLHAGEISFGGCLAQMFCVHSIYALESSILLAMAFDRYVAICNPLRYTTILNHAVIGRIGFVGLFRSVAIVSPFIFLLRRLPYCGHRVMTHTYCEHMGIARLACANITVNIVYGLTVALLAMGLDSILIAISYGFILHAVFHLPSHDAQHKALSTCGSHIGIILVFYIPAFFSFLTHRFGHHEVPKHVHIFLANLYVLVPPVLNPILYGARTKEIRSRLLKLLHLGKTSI
Method in brief: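 Transient luciferase assays in mammalian cell lines were common, though methods varied by source. The values come from published papers and their supplementary material, with extra details from the original authors when needed. Responsive refers to a measured signal the original authors judged statistically different from baseline, and non-responsive (inactive) to the remainder.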

Compound	odorant receptor agonist call;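 further: active if original authors judged signal statistically different from baseline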
CCCCCCCCC(=O)OC	inactive
O=c1ccc2ccccc2o1	inactive
CC(C)=CCCC(C)=CCO	inactive
c1ccc2ncccc2c1	inactive
CC(=O)C=CC1=C(C)CCCC1(C)C	active
CCCCCCC(C)O (configuration not stated)	inactive
CCCCC(CC)CO (configuration not stated)	inactive
Cc1ccc(C(C)C)c(O)c1	inactive
CCCCCCCCCCCCO	inactive
CC(=O)C(C)O (configuration not stated)	active
CCCCCCCCCC(=O)OC	inactive
CC(C)=CCCC(C)=CC#N	active
CCCCCCCC(=O)[O-].[H+]	active
CCCCCC(=O)OC	inactive
CCCCCCCCCC(=O)[O-].[H+]	inactive
Cc1occc(=O)c1O	inactive
CCCCCCCCCC(=O)OCC	inactive
c1cscn1	active
CCC(=O)O	active
CCCCC(O)CCC (configuration not stated)	inactive
CCCCCC(O)CC (configuration not stated)	inactive
CCCCCCCC(C)O (configuration not stated)	active
CC=Cc1ccc(OC)cc1	active
CCCCCCCCCCCC(=O)O	inactive
CCCCCCC(=O)CC	active
c1ccc2scnc2c1	active
CCCCCCCCC(=O)OCC	inactive
